Measured values from publication PMC5665024 (Chemical research in toxicology, 2017).
In brackets after ≈: the same amount, converted by molar mass. Read-outs that look alike come from different tables or passages of the source.

Assays:
[1] = target: DNA polymerase I from E. coli (Klenow fragment), Kf(exo-) (Escherichia coli, UniProt P00582, D355A/E357A); assay: Steady-state primer extension assay, Kf; assay type: biochemical
pol β binding to DNA = pol β binding to DNA (Homo sapiens, UniProt P06746); assay: Polymerase–DNA interaction, electrophoretic mobility shift assay, pol β; conditions: for inhibition of DNA binding to polymerase (EMSA): honokiol up to 200 μM, polymerase in excess of DNA
[2] = target: T1, human DNA polymerase λ (pol λ) (Homo sapiens, UniProt Q9UGP5); assay: Steady-state primer extension assay, pol λ; assay type: biochemical
T1 sequence (Q9UGP5 1-575): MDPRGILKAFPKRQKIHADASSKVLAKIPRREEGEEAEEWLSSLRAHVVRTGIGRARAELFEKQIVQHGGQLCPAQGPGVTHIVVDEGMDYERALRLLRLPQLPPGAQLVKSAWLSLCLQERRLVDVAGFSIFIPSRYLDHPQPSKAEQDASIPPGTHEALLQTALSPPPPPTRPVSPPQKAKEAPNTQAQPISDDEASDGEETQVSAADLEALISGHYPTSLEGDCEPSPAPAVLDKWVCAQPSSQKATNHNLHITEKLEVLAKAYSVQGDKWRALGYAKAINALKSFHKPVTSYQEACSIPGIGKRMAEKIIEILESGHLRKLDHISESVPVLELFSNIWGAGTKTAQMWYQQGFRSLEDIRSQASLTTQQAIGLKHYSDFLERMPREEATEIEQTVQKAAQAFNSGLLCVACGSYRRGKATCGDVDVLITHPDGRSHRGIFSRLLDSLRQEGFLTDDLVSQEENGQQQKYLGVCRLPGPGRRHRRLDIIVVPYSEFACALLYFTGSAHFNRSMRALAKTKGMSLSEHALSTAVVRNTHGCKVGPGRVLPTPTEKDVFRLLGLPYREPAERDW

[3] = Solubility limit of honokiol in polymerase buffer; assay type: physicochemical
pol β = pol β (Homo sapiens, UniProt P06746); assay: Presteady-state burst kinetics; assay type: biochemical; conditions: modeling with a noncompetitive inhibition scheme (Figure S10)
[4] = cited from earlier work
[5] = test system: HL60 promyelocytic leukemia cells; conditions: mice xenografted with HL60 promyelocytic leukemia cells; cited from earlier work
KF(exo-) binding to DNA = KF(exo-) binding to DNA (Escherichia coli, UniProt P00582, D355A/E357A); assay: Polymerase–DNA interaction, electrophoretic mobility shift assay, KF; design: species or system E. coli; conditions: native PAGE
[6] = target: T2, human DNA polymerase η (pol η) (Homo sapiens, UniProt Q9Y253); assay: Steady-state primer extension assay, pol η; assay type: biochemical
T2 sequence (Q9Y253 1-713): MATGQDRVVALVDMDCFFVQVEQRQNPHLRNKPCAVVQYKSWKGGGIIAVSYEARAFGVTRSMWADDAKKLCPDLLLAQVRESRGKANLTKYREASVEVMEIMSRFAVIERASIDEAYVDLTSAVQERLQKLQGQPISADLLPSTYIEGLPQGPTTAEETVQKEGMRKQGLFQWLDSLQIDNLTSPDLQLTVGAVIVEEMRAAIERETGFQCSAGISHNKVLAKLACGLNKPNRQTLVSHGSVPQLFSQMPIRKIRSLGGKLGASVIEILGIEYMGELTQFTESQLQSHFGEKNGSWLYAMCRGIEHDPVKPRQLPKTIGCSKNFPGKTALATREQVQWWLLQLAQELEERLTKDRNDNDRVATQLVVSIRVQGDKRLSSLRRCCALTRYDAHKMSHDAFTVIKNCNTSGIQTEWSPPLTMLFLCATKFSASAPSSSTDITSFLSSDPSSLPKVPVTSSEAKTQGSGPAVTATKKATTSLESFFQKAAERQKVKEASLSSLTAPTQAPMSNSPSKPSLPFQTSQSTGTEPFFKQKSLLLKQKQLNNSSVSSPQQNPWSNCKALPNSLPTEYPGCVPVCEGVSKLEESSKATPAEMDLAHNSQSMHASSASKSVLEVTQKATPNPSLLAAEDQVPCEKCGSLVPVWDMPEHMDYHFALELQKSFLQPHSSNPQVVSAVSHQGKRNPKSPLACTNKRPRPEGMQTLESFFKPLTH

GM12878 cells = assay: MTS assay of cell proliferation, GM12878; assay type: cell-based, human; conditions: Homo sapiens, 24 h, GM12878, 24 h incubation
Summary of the method: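 Lymphoblasts grown in RPMI 1640 with 15% FBS at 37 °C and 5% CO2. Plated at 5 × 10^3 per well, grown 24 h, then exposed 24 or 72 h to test compound alone or with 10 μM lignan inhibitor added. DMSO 0.2% final; vehicle controls. MTS/PMS in PBS pH 7.2 for 4 h at 37 °C; A492; cell-free background. Triplicate; normalized absorbance fitted for IC50 with 95% CI.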

rats = conditions: dose of 100 mg/kg; cited from earlier work
pol η binding to DNA = target: T3, pol η binding to DNA (Homo sapiens, UniProt Q9Y253); assay: Polymerase–DNA interaction, electrophoretic mobility shift assay, pol η; conditions: native PAGE
T3 sequence (Q9Y253 1-713): T2 sequence (Q9Y253 1-713)

MCF7 cells = assay: MTS assay of cell proliferation, MCF7; assay type: cell-based, human; conditions: for IC50: Homo sapiens; for −log(IC50) (95% CI): tested compound alone
Summary of the method: (§1)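 Cells grown in DMEM with 10% FBS at 37 °C and 5% CO2. Plated at 5 × 10^3 per well, grown 24 h, then exposed 24 or 72 h to test compound alone or in pairs: 10 μM bleomycin-type or 250 μM alkylating agent added to the lignan, or 10 μM lignan added to either. DMSO 0.2% final; vehicle controls. MTS/PMS for 4 h; A492; cell-free background. Triplicate; IC50 fit, 95% CI.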

UACC903 cells = assay: MTS assay of cell proliferation, UACC903; assay type: cell-based, human; conditions: for IC50: Homo sapiens; for −log(IC50) (95% CI): tested compound alone
Summary of the method: as §1

[7] = eq 3, factor on Km/Ki, 95% confidence limits
[8] = eq 3, residual catalysis with HNL bound, 95% confidence limits

In the case of `C=CCc1ccc(O)c(-c2ccc(O)c(CC=C)c2)c1` [HNL, 2-(4-hydroxy-3-prop-2-enyl-phenyl)-4-prop-2-enyl-phenol], the IC50 [1] is reported as 80 µM, the Ki [1] is reported as 26 µM and the α [1, 7] is reported as 0.48 (0.23, 0.74). The β [1, 8] was 0.16 (0.09, 0.23), the “inhibition mechanism versus dCTP” value ([1]; steady-state kinetic analysis) was “mixed-type noncompetitive” and the Ki (pol β binding to DNA) was over 500 µM. The “inhibition of DNA binding to polymerase (EMSA)” value (shortened to “inhibition of DNA binding”) (pol β binding to DNA; listed as Honokiol) was “does not inhibit DNA binding”, the “inhibition of DNA binding” value (pol β binding to DNA; listed as honokiol) was “did not inhibit the binding of the DNA to the polymerase” and the IC50 [2] was 0.8 µM. The Ki [2] was 8.3 µM, the α [2, 7] was 0.51 (0.24, 0.78) and the β [2, 8] was 0.07 (0.02, 0.12). The “inhibition mechanism versus dCTP” value ([2]; steady-state kinetic analysis) was “mixed-type noncompetitive”, the solubility [3] was 200 µM (≈ 53.3 µg/mL) and the “honokiol off rate constant” value (pol β) was 0.16 s⁻¹. For the same compound, the “crossing of blood–brain and blood–cerebrospinal fluid barriers” value [4] was “crosses the blood–brain and blood–cerebrospinal fluid barriers”, the “prolonging life in xenografted mice” value [5] was “effective in prolonging life” and the “inhibition of DNA binding” value (KF(exo-) binding to DNA) was “does not inhibit DNA binding”. For the same compound, the IC50 [6] was 10 µM, the Ki [6] was 20 µM and the α [6, 7] was 0.49 (0.12, 0.85). The β [6, 8] was 0.03 (–0.10, 0.15), the “inhibition mechanism versus dCTP” value ([6]; steady-state kinetic analysis) was “linear mixed-type noncompetitive” and the EC50 (GM12878 cells; another study) was over 100 µM. The EC50 (GM12878 cells; one study) was over 1000 µM, the “toxicity and side effects in rats” value (rats) was “nontoxic with no side effects” and the “inhibition of DNA binding” value (pol η binding to DNA) was “does not inhibit DNA binding”. The IC50 (MCF7 cells; MCF7, 24 h, read-out: −log(IC50) (95% CI), MCF7, 24 h, tested compound alone (converted)) was 20 µM, the IC50 (MCF7 cells; MCF7, 72 h, read-out: −log(IC50) (95% CI), MCF7, 72 h, tested compound alone (converted)) was 15.8 µM and the “−log(IC50) (95% CI)” value (MCF7 cells; MCF7, 24 h) was 4.8 (4.7, 4.8). The “−log(IC50) (95% CI)” value (MCF7 cells; MCF7, 72 h) was 4.9 (4.8, 5.0), the IC50 (UACC903 cells; UACC-903, 24 h, read-out: −log(IC50) (95% CI), UACC903, 24 h, tested compound alone (converted)) was 25.1 µM and the IC50 (UACC903 cells; UACC-903, 72 h, read-out: −log(IC50) (95% CI), UACC903, 72 h, tested compound alone (converted)) was 15.8 µM. The “−log(IC50) (95% CI)” value (UACC903 cells; UACC903, 24 h) was 4.6 (4.47, 4.8) and the “−log(IC50) (95% CI)” value (UACC903 cells; UACC903, 72 h) was 4.8 (4.65, 4.9).
